Assay results from ChEMBL document CHEMBL1154284, “Antioxidant effects of xanthohumol and functional impact on hepatic ischemia-reperfusion injury” (J Nat Prod, 2009).
Calls of active or inactive are those of the source. No cut-off for these calls is given here.

Key:
[1] = Inhibition of TNF-alpha-induced NF-kappaB activation expressed in human HEK293 cells preincubated for 2 hrs before TNFalpha challenge by leuciferase reporter gene assay; format: cell-based
Method in brief: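 HEK 293 cells transiently transfected (Ca2+-phosphate) with NF-κB-driven firefly luciferase plasmid, replated 1×10^5 cells/well, grown 16 h; preincubated 2 h with 5–60 μM, then 1 ng/mL TNF-α for 6 h; PDTC 50 μM positive control. Lysate luciferase read; solvent-treated = 100%; mean ± SEM, n = 3.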

[2] = test system: HEK293; experiment: Antioxidant activity in human HEK293 cells loaded with dihyfrofluresceindiacetate at 1 mM; format: functional
Method in brief: (§1)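 HEK 293 cells grown to 85–90% confluency, pretreated 2 h with compound (40 μM) or NAC (1 mM); 20 μM dihydrofluorescein diacetate loaded during final 30 min at 37 °C in dark; washed, then 1 mM H2O2 for 20 min. Fluorescence ex 485/em 535 nm versus corresponding controls; mean ± SEM, n = 4.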

[3] = test system: HEK293; experiment: Antioxidant activity in human HEK293 cells loaded with dihyfrofluresceindiacetate at 40 uM; format: functional; method in brief: as §1
[4] = test system: Liver; experiment: Inhibition of ischemic and reperfusion-induced SOD activity in Sprague-Dawley rat hepatic tissue at 26.6 mM before ischemic period by pyragallol method; format: functional, tissue-based; conditions: 2.26 mM, in the assay text read “2.26 mM” for “26.6 mM”
Method in brief: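 Perfused rat livers (portal-vein pretreatment before 6 h cold ischemia, 150 min reperfusion). Tissue SOD activity by pyrogallol autoxidation method (one unit inhibits autoxidation 50%), normalized to Bradford protein, expressed as percent of untreated controls; mean ± SEM, n = 3.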

[5] = test system: Liver; experiment: Inhibition of ischemic and reperfusion-induced of GSH activity in Sprague-Dawley rat hepatic tissue at 26.6 mM before ischemic period by DTNB reduction assay; format: functional, tissue-based; conditions: 2.26 mM, in the assay text read “2.26 mM” for “26.6 mM”
Method in brief: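 Total glutathione in liver homogenate from perfused rat livers after cold ischemia/reperfusion, measured colorimetrically via DTNB reduction at 405 nm; normalized to Bradford protein; percent of untreated controls.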

[6] = biological target: T1, Caspase-3 (Rattus norvegicus) (UniProt P55213); experiment: Induction of caspase 3 in Sprague-Dawley rat ischemic-reperfused hepatic tissue assessed as generation of free fluorescent 7-amino-4-trifluoro-methylcoumarin at 2.26 mM treated before ischemic period
T1 sequence (whole entry): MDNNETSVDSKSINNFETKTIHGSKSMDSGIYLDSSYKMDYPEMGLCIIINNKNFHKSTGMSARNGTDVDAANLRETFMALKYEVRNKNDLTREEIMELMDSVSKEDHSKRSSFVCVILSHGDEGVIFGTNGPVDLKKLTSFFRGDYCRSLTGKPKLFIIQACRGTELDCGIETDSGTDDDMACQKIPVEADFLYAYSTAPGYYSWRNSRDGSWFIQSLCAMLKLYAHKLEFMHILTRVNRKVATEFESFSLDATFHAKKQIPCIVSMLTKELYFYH
Method in brief: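 Isolated perfused rat livers (2.26 mM or solvent into portal vein, 6 h 4 °C cold ischemia, 150 min reperfusion). Tissue extracts incubated with Ac-DEVD-AFC; AFC fluorescence ex 385/em 505 nm; untreated livers set as 1; mean ± SEM, n = 3.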

[7] = organism: Rattus norvegicus; experiment: Inhibition of ischemia-reperfusion-induced NF-kappaB binding activity in Sprague-Dawley rat liver at 2.26 mM treated prior to ischemic reperfusion by EMSA
[8] = biological target: Bcl-2-like protein 1 (Rattus norvegicus) (UniProt P53563); experiment: Reduction of Bcl-xl level in Sprague-Dawley rat ischemic-reperfused hepatic tissue at 2.26 mM treated before ischemic period by Western blot analysis; format: functional
Bcl-2-like protein 1 (Rattus norvegicus), sequence (P53563 whole entry, the tested form may be a part): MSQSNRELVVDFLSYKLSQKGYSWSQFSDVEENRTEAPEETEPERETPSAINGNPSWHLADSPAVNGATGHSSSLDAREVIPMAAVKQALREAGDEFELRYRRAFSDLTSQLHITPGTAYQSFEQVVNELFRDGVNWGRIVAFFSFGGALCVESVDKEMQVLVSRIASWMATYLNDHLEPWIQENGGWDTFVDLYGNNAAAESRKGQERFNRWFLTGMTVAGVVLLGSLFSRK
Method in brief: (§2)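 Rat livers given 2.26 mM or solvent via portal vein before 6 h cold ischemia and 150 min reperfusion. Western blot with antibodies to Bcl-xl or phospho-Akt (Ser-473, Thr-308), overnight at 4 °C, HRP secondary; β-actin loading control; densitometry; untreated livers as control; n = 3.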

[9] = Antioxidant activity assessed as superoxide radical anion scavenging activity after 100 secs by xanthine/xanthine oxidase method; format: functional
Method in brief: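 Cell-free chemiluminescence: 1 mM xanthine with test solution (5–80 μM), reaction started by injecting 1 mM luminol and 0.5 U/mL xanthine oxidase (stock concentrations). Light read for 100 s at 37 °C; output as RLU or area under the curve, relative to solvent control (100%); n = 9.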

[10] = test system: HEK293; experiment: Cytotoxicity against human HEK293 cells upto 10 to 300 uM after 3 hrs by MTT assay; format: cell-based; conditions: hek293, 3 h
Method in brief: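 HEK 293 cells near 85–90% confluency exposed 3 h to 10–300 μM; MTT added, 1 h at 37 °C; formazan dissolved in DMSO and absorbance read at 550 nm.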

[11] = test system: Liver; experiment: Effect on ischemic and reperfusion-induced injury in Sprague-Dawley rat hepatic tissue at 2.26 mM before ischemic period assessed as ALT level; format: functional, tissue-based; conditions: Sprague-Dawely
Method in brief: (§3)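 Male Sprague–Dawley rats (200–240 g) livers perfused with Krebs–Henseleit buffer pH 7.4, 37 °C; 2.26 mM compound or solvent injected via portal vein before 6 h cold ischemia at 4 °C; reperfused 150 min at 37 °C. Perfusate ALT, AST, LDH measured over time on clinical analyzer at 37 °C; mean ± SEM, n = 3.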

[12] = test system: Liver; experiment: Effect on ischemic and reperfusion-induced injury in Sprague-Dawley rat hepatic tissue at 2.26 mM before ischemic period assessed as AST level; format: functional, tissue-based; conditions: Sprague-Dawely; method in brief: as §3
[13] = test system: Liver; experiment: Inhibition of ischemic and reperfusion-induced oxidative stress in Sprague-Dawley rat hepatic tissue at 26.6 mM before ischemic period assessed as decrease in 8-isoprostane level; format: functional, tissue-based; conditions: 2.26 mM, in the assay text read “2.26 mM” for “26.6 mM”
Method in brief: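 Liver homogenates from perfused rat livers after cold ischemia/reperfusion; 8-isoprostane by competitive EIA with acetylcholinesterase conjugate, absorbance 412 nm; percent of untreated controls.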

[14] = biological target: RAC-alpha serine/threonine-protein kinase (Rattus norvegicus) (UniProt P47196); experiment: Inhibition of AKt phosphorylation in Sprague-Dawley rat ischemic reperfusion treated hepatic tissue at 2.26 mM before ischemic period by Western blot analysis; method in brief: as §2
RAC-alpha serine/threonine-protein kinase (Rattus norvegicus), sequence (P47196 whole entry, the tested form may be a part): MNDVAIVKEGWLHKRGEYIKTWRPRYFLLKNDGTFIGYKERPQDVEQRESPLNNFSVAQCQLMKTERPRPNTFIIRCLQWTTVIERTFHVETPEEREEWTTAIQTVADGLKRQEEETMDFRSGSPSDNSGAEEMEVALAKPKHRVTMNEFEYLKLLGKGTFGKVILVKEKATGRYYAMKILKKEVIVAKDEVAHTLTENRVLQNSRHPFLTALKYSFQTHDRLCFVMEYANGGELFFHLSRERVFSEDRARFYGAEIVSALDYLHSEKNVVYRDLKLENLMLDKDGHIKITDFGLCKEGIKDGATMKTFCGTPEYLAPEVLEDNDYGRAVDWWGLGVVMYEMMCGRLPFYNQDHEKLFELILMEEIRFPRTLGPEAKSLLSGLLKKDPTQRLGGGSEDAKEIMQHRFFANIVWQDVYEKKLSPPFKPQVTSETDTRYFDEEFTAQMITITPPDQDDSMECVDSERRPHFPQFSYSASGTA

[15] = test system: Liver; experiment: Effect on ischemic and reperfusion-induced injury in Sprague-Dawley rat hepatic tissue at 2.26 mM before ischemic period assessed as LDH level; format: functional, tissue-based; conditions: Sprague-Dawely; method in brief: as §3

IC50 [1]: 35 µM
Activity [6]: Active
inhibition [7]: Active
Activity [8]: Active
IC50 [9]: 15 µM
inhibition [14]: Active
SMILES: COc1cc(O)c(CC=C(C)C)c(O)c1C(=O)/C=C/c1ccc(O)cc1 [XANTHOHUMOL]
Activity [2]: 46.2%
Activity [3]: 71.9%
inhibition [4]: Active
inhibition [5]: Active
Activity [10]: Non-toxic
Activity [11]: inactive
Activity [12]: inactive
inhibition [13]: Active
Activity [15]: inactive
